Laboratory results as given in ChEMBL document CHEMBL1140895, “Synthesis of antisense oligonucleotides containing 2'-O-psoralenylmethoxyalkyl adenosine for photodynamic regulation of point mutations in RNA” (Bioorg Med Chem, 2009).
The source made the active and inactive calls. The rule behind the calls is not given here.

How the values were obtained:
[1] = Binding affinity to oligoribonucleotide ORN-U assessed as thermal stability by UV melting study
In short: (§1)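 Duplex melting curves were recorded by UV absorbance with temperature ramped at 1.0 °C/min. Each oligonucleotide was at 2.0 µM in 100 mM phosphate buffer (pH 7.0) containing 0.1 M NaCl.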

[2] = Binding affinity to oligoribonucleotide ORN-G assessed as thermal stability by UV melting study; in short: as §1
[3] = Binding affinity to oligoribonucleotide ORN-U assessed as formation of stable A form like duplex with ORN-U by UV spectroscopy
[4] = Binding affinity to oligoribonucleotide ORN-U assessed as intercalation by fluorescence spectroscopy
[5] = Binding affinity to oligoribonucleotide ORN-U assessed as photo cross linking activity by reversed phase HPLC
In short: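 Equimolar 2′-Ps-oligo and ORN (2.0 µM each) were denatured at 85 °C for 5 min and slowly cooled to 37 °C in 100 mM sodium phosphate (pH 7.0) with 0.1 M NaCl. Samples were irradiated with UVA (365 nm transilluminator, 1.6 mW/cm²) and analysed by C18 reversed-phase HPLC (TEAA pH 7.0/acetonitrile gradient, 40 °C oven) to follow intact ORN and cross-linked product.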

[6] = Binding affinity to oligoribonucleotide ORN-U assessed as photo-cross-linking efficiency with ORN-U after UVA irradiation of 1 min by time course photo cross linking study
[7] = Binding affinity to oligoribonucleotide ORN-G assessed as photo-cross-linking efficiency with ORN-G after UVA irradiation of 1 min by time course photo cross linking study
[8] = Binding affinity to oligoribonucleotide ORN-U assessed as photo-cross-linking efficiency with ORN-U after UVA irradiation of 120 min by time course photo cross linking study

Row | Tm [1] | Tm [2] | Activity [3] | Activity [4] | Activity [5] | photo-cross-linking efficiency [6] | photo-cross-linking efficiency [7] | Activity [8] | SMILES
1 | 64 °C | 60.2 °C | Active | Active |  |  |  |  | Cc1oc2c(C)c3oc(=O)cc(C)c3cc2c1COCCCCO[C@@H]1[C@H](OP(=O)(O)OC[C@H]2O[C@@H](n3ccc(N)nc3=O)C[C@@H]2OP(=O)(O)OC[C@H]2O[C@@H](n3cnc4c(N)ncnc43)C[C@@H]2OP(=O)(O)OC[C@H]2O[C@@H](n3cnc4c(=O)[nH]c(N)nc43)C[C@@H]2OP(=O)(O)OC[C@H]2O[C@@H](n3ccc(N)nc3=O)C[C@@H]2OP(=O)(O)OC[C@H]2O[C@@H](n3cc(C)c(=O)[nH]c3=O)C[C@@H]2OP(=O)(O)OC[C@H]2O[C@@H](n3ccc(N)nc3=O)C[C@@H]2OP(=O)(O)OC[C@H]2O[C@@H](n3ccc(N)nc3=O)C[C@@H]2O)[C@@H](COP(=O)(O)O[C@H]2C[C@H](n3cnc4c(N)ncnc43)O[C@@H]2COP(=O)(O)O[C@H]2C[C@H](n3ccc(N)nc3=O)O[C@@H]2COP(=O)(O)O[C@H]2C[C@H](n3ccc(N)nc3=O)O[C@@H]2COP(=O)(O)O[C@H]2C[C@H](n3cnc4c(=O)[nH]c(N)nc43)O[C@@H]2COP(=O)(O)O[C@H]2C[C@H](n3ccc(N)nc3=O)O[C@@H]2COP(=O)(O)O[C@H]2C[C@H](n3cnc4c(N)ncnc43)O[C@@H]2COP(=O)(O)O[C@H]2C[C@H](n3cc(C)c(=O)[nH]c3=O)O[C@@H]2CO)O[C@H]1n1cnc2c(N)ncnc21
2 | 63.1 °C | 59.1 °C | Active | Active | Active | 75% | 7% |  | Cc1oc2c(C)c3oc(=O)cc(C)c3cc2c1COCCO[C@@H]1[C@H](OP(=O)(O)OC[C@H]2O[C@@H](n3ccc(N)nc3=O)C[C@@H]2OP(=O)(O)OC[C@H]2O[C@@H](n3cnc4c(N)ncnc43)C[C@@H]2OP(=O)(O)OC[C@H]2O[C@@H](n3cnc4c(=O)[nH]c(N)nc43)C[C@@H]2OP(=O)(O)OC[C@H]2O[C@@H](n3ccc(N)nc3=O)C[C@@H]2OP(=O)(O)OC[C@H]2O[C@@H](n3cc(C)c(=O)[nH]c3=O)C[C@@H]2OP(=O)(O)OC[C@H]2O[C@@H](n3ccc(N)nc3=O)C[C@@H]2OP(=O)(O)OC[C@H]2O[C@@H](n3ccc(N)nc3=O)C[C@@H]2O)[C@@H](COP(=O)(O)O[C@H]2C[C@H](n3cnc4c(N)ncnc43)O[C@@H]2COP(=O)(O)O[C@H]2C[C@H](n3ccc(N)nc3=O)O[C@@H]2COP(=O)(O)O[C@H]2C[C@H](n3ccc(N)nc3=O)O[C@@H]2COP(=O)(O)O[C@H]2C[C@H](n3cnc4c(=O)[nH]c(N)nc43)O[C@@H]2COP(=O)(O)O[C@H]2C[C@H](n3ccc(N)nc3=O)O[C@@H]2COP(=O)(O)O[C@H]2C[C@H](n3cnc4c(N)ncnc43)O[C@@H]2COP(=O)(O)O[C@H]2C[C@H](n3cc(C)c(=O)[nH]c3=O)O[C@@H]2CO)O[C@H]1n1cnc2c(N)ncnc21
3 | 67.3 °C | 58.9 °C |  |  |  |  |  |  | Cc1cn([C@H]2C[C@H](OP(=O)(O)OC[C@H]3O[C@@H](n4cnc5c(N)ncnc54)C[C@@H]3OP(=O)(O)OC[C@H]3O[C@@H](n4ccc(N)nc4=O)C[C@@H]3OP(=O)(O)OC[C@H]3O[C@@H](n4cnc5c(=O)[nH]c(N)nc54)C[C@@H]3OP(=O)(O)OC[C@H]3O[C@@H](n4ccc(N)nc4=O)C[C@@H]3OP(=O)(O)OC[C@H]3O[C@@H](n4ccc(N)nc4=O)C[C@@H]3OP(=O)(O)OC[C@H]3O[C@@H](n4cnc5c(N)ncnc54)C[C@@H]3OP(=O)(O)OC[C@H]3O[C@@H](n4cnc5c(N)ncnc54)C[C@@H]3OP(=O)(O)OC[C@H]3O[C@@H](n4ccc(N)nc4=O)C[C@@H]3OP(=O)(O)OC[C@H]3O[C@@H](n4cnc5c(N)ncnc54)C[C@@H]3OP(=O)(O)OC[C@H]3O[C@@H](n4cnc5c(=O)[nH]c(N)nc54)C[C@@H]3OP(=O)(O)OC[C@H]3O[C@@H](n4ccc(N)nc4=O)C[C@@H]3OP(=O)(O)OC[C@H]3O[C@@H](n4cc(C)c(=O)[nH]c4=O)C[C@@H]3OP(=O)(O)OC[C@H]3O[C@@H](n4ccc(N)nc4=O)C[C@@H]3OP(=O)(O)OC[C@H]3O[C@@H](n4ccc(N)nc4=O)C[C@@H]3O)[C@@H](CO)O2)c(=O)[nH]c1=O
4 |  |  |  |  |  | 3% |  | 35% | Cc1oc2c(C)c3oc(=O)cc(C)c3cc2c1CO[C@@H]1[C@H](OP(=O)(O)OC[C@H]2O[C@@H](n3ccc(N)nc3=O)C[C@@H]2OP(=O)(O)OC[C@H]2O[C@@H](n3cnc4c(N)ncnc43)C[C@@H]2OP(=O)(O)OC[C@H]2O[C@@H](n3cnc4c(=O)[nH]c(N)nc43)C[C@@H]2OP(=O)(O)OC[C@H]2O[C@@H](n3ccc(N)nc3=O)C[C@@H]2OP(=O)(O)OC[C@H]2O[C@@H](n3cc(C)c(=O)[nH]c3=O)C[C@@H]2OP(=O)(O)OC[C@H]2O[C@@H](n3ccc(N)nc3=O)C[C@@H]2OP(=O)(O)OC[C@H]2O[C@@H](n3ccc(N)nc3=O)C[C@@H]2O)[C@@H](COP(=O)(O)O[C@H]2C[C@H](n3cnc4c(N)ncnc43)O[C@@H]2COP(=O)(O)O[C@H]2C[C@H](n3ccc(N)nc3=O)O[C@@H]2COP(=O)(O)O[C@H]2C[C@H](n3ccc(N)nc3=O)O[C@@H]2COP(=O)(O)O[C@H]2C[C@H](n3cnc4c(=O)[nH]c(N)nc43)O[C@@H]2COP(=O)(O)O[C@H]2C[C@H](n3ccc(N)nc3=O)O[C@@H]2COP(=O)(O)O[C@H]2C[C@H](n3cnc4c(N)ncnc43)O[C@@H]2COP(=O)(O)O[C@H]2C[C@H](n3cc(C)c(=O)[nH]c3=O)O[C@@H]2CO)O[C@H]1n1cnc2c(N)ncnc21
5 | 62.7 °C | 58.8 °C | Active | Active | Active | 50% | 9% |  | Cc1oc2c(C)c3oc(=O)cc(C)c3cc2c1COCCCO[C@@H]1[C@H](OP(=O)(O)OC[C@H]2O[C@@H](n3ccc(N)nc3=O)C[C@@H]2OP(=O)(O)OC[C@H]2O[C@@H](n3cnc4c(N)ncnc43)C[C@@H]2OP(=O)(O)OC[C@H]2O[C@@H](n3cnc4c(=O)[nH]c(N)nc43)C[C@@H]2OP(=O)(O)OC[C@H]2O[C@@H](n3ccc(N)nc3=O)C[C@@H]2OP(=O)(O)OC[C@H]2O[C@@H](n3cc(C)c(=O)[nH]c3=O)C[C@@H]2OP(=O)(O)OC[C@H]2O[C@@H](n3ccc(N)nc3=O)C[C@@H]2OP(=O)(O)OC[C@H]2O[C@@H](n3ccc(N)nc3=O)C[C@@H]2O)[C@@H](COP(=O)(O)O[C@H]2C[C@H](n3cnc4c(N)ncnc43)O[C@@H]2COP(=O)(O)O[C@H]2C[C@H](n3ccc(N)nc3=O)O[C@@H]2COP(=O)(O)O[C@H]2C[C@H](n3ccc(N)nc3=O)O[C@@H]2COP(=O)(O)O[C@H]2C[C@H](n3cnc4c(=O)[nH]c(N)nc43)O[C@@H]2COP(=O)(O)O[C@H]2C[C@H](n3ccc(N)nc3=O)O[C@@H]2COP(=O)(O)O[C@H]2C[C@H](n3cnc4c(N)ncnc43)O[C@@H]2COP(=O)(O)O[C@H]2C[C@H](n3cc(C)c(=O)[nH]c3=O)O[C@@H]2CO)O[C@H]1n1cnc2c(N)ncnc21
